Values after ≈ are worked out from the molar mass of the structure shown.
What was measured:
Type in all cases: functional
[1] = test system: Nakaseomyces glabratus; test: Antifungal activity against Candida glabrata ATCC 90030 by NCCLS M27-A2 method
Procedure, shortened: (§1)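 Broth dilution per NCCLS M27-A2, with azoles serially diluted in high-resolution antifungal assay medium over 0.125–128, 0.03–64 or 0.06–128 μg/ml depending on the drug. MIC endpoints were read spectrophotometrically at 540 nm. Values are reported per species or source group as median and range.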

[2] = test system: Candida albicans; test: Antifungal activity against Candida albicans isolates from animals by NCCLS M27-A2 method; procedure, shortened: as §1
[3] = test system: Pichia norvegensis; test: Antifungal activity against Candida norvegensis isolates from grapes by NCCLS M27-A2 method; procedure, shortened: as §1
[4] = test system: Wickerhamomyces anomalus; test: Antifungal activity against Pichia anomala isolates from grapes by NCCLS M27-A2 method; settings: Hansenula anomala; procedure, shortened: as §1
[5] = test system: Saccharomycopsis; test: Antifungal activity against Saccharomycopsis guttulata isolates from feeding stuff by NCCLS M27-A2 method; procedure, shortened: as §1
[6] = test system: Candida albicans; test: Antifungal activity against Candida albicans isolates by NCCLS M27-A2 method; procedure, shortened: as §1
[7] = test system: Hanseniaspora uvarum; test: Antifungal activity against sKloeckera apiculata isolates from grapes by NCCLS M27-A2 method; procedure, shortened: as §1
[8] = test system: Nakaseomyces glabratus; test: Antifungal activity against Candida glabrata isolates from feeding stuffs by NCCLS M27-A2 method; procedure, shortened: as §1
[9] = test system: Starmerella stellata; test: Antifungal activity against sCandida stellata isolates from grapes by NCCLS M27-A2 method; procedure, shortened: as §1
[10] = test system: Candida albicans; test: Antifungal activity against Candida albicans isolates from HIV infected patient before fluconazole therapy by NCCLS M27-A2 method; procedure, shortened: as §1
[11] = test system: Cryptococcus neoformans; test: Antifungal activity against Cryptococcus neoformans ATCC 90112 by NCCLS M27-A2 method
[12] = test system: Rhodotorula; test: Antifungal activity against Rhodotorula sp. isolates from grapes by NCCLS M27-A2 method; procedure, shortened: as §1
[13] = test system: Candida albicans; test: Antifungal activity against Candida albicans isolates from HIV infected patient during fluconazole therapy by NCCLS M27-A2 method; procedure, shortened: as §1
[14] = test system: Saccharomyces cerevisiae; test: Antifungal activity against sSaccharomyces cerevisiae isolates from grapes by NCCLS M27-A2 method; procedure, shortened: as §1
[15] = test system: Pichia kudriavzevii; test: Antifungal activity against Candida krusei isolates from grapes and feeding stuffs by NCCLS M27-A2 method; procedure, shortened: as §1
[16] = test system: Diutina rugosa; test: Antifungal activity against Candida rugosa isolates from feeding stuff by NCCLS M27-A2 method; procedure, shortened: as §1
[17] = test system: Pichia fermentans; test: Antifungal activity against Candida lambica isolates from grapes by NCCLS M27-A2 method; procedure, shortened: as §1
[18] = test system: Candida parapsilosis; test: Antifungal activity against Candida parapsilosis ATCC 22013 by NCCLS M27-A2 method; settings: Lodderomyces parapsilosis
[19] = test system: Pichia kudriavzevii; test: Antifungal activity against Candida krusei ATCC 6258 by NCCLS M27-A2 method; procedure, shortened: as §1

Compound	MIC50 [1]	MIC50 [2]	MIC50 [3]	MIC50 [4]	MIC50 [5]	MIC50 [6]	MIC50 [7]	MIC50 [8]	MIC50 [9]	MIC50 [10]	MIC50 [11]	MIC50 [12]	MIC50 [13]	MIC50 [14]	MIC50 [15]	MIC50 [16]	MIC50 [17]	MIC50 [18]	MIC50 [19]
CC(C)(C)C(O)C(Oc1ccc(Cl)cc1)n1cncn1 (stereo unspecified) [TRIADIMENOL]	8 µg/mL (≈ 27 µM)	1.5 µg/mL (≈ 5.07 µM)	64 µg/mL (≈ 216 µM)	16 µg/mL (≈ 54.1 µM)	16 µg/mL (≈ 54.1 µM)	2 µg/mL (≈ 6.76 µM)	0.25 µg/mL (≈ 0.845 µM)	8 µg/mL (≈ 27 µM)	128 µg/mL (≈ 433 µM)	2 µg/mL (≈ 6.76 µM)	4 µg/mL (≈ 13.5 µM)	64 µg/mL (≈ 216 µM)	64 µg/mL (≈ 216 µM)	8 µg/mL (≈ 27 µM)	64 µg/mL (≈ 216 µM)	1 µg/mL (≈ 3.38 µM)	128 µg/mL (≈ 433 µM)	16 µg/mL (≈ 54.1 µM)	32 µg/mL (≈ 108 µM)
O=c1c2cc(F)ccc2nc(-n2cncn2)n1-c1ccc(Cl)cc1Cl [FLUQUINCONAZOLE]	32 µg/mL (≈ 85.1 µM)	0.5 µg/mL (≈ 1.33 µM)	64 µg/mL (≈ 170 µM)	4 µg/mL (≈ 10.6 µM)	64 µg/mL (≈ 170 µM)	0.5 µg/mL (≈ 1.33 µM)	0.12 µg/mL (≈ 0.319 µM)	1 µg/mL (≈ 2.66 µM)	64 µg/mL (≈ 170 µM)	0.375 µg/mL (≈ 0.997 µM)	0.12 µg/mL (≈ 0.319 µM)	0.5 µg/mL (≈ 1.33 µM)	64 µg/mL (≈ 170 µM)	0.25 µg/mL (≈ 0.665 µM)	128 µg/mL (≈ 340 µM)	0.12 µg/mL (≈ 0.319 µM)	64 µg/mL (≈ 170 µM)	2 µg/mL (≈ 5.32 µM)	128 µg/mL (≈ 340 µM)
CCC(C)n1ncn(-c2ccc(N3CCN(c4ccc(OCC5COC(Cn6cncn6)(c6ccc(Cl)cc6Cl)O5)cc4)CC3)cc2)c1=O (stereo unspecified) [ITRACONAZOLE]	4 µg/mL (≈ 5.67 µM)	0.12 µg/mL (≈ 0.17 µM)	1 µg/mL (≈ 1.42 µM)	0.5 µg/mL (≈ 0.709 µM)	0.5 µg/mL (≈ 0.709 µM)	0.06 µg/mL (≈ 0.085 µM)	0.25 µg/mL (≈ 0.354 µM)	1 µg/mL (≈ 1.42 µM)	2 µg/mL (≈ 2.83 µM)	0.06 µg/mL (≈ 0.085 µM)	0.5 µg/mL (≈ 0.709 µM)	0.06 µg/mL (≈ 0.085 µM)	0.75 µg/mL (≈ 1.06 µM)	2 µg/mL (≈ 2.83 µM)	1 µg/mL (≈ 1.42 µM)	0.06 µg/mL (≈ 0.085 µM)	2 µg/mL (≈ 2.83 µM)	0.25 µg/mL (≈ 0.354 µM)	0.5 µg/mL (≈ 0.709 µM)
CC(=O)N1CCN(c2ccc(OCC3COC(Cn4ccnc4)(c4ccc(Cl)cc4Cl)O3)cc2)CC1 (stereo unspecified) [KETOCONAZOLE]	8 µg/mL (≈ 15.1 µM)	0.5 µg/mL (≈ 0.941 µM)	2 µg/mL (≈ 3.76 µM)	1 µg/mL (≈ 1.88 µM)	2 µg/mL (≈ 3.76 µM)	0.03 µg/mL (≈ 0.0565 µM)	0.25 µg/mL (≈ 0.47 µM)	4 µg/mL (≈ 7.53 µM)	8 µg/mL (≈ 15.1 µM)	0.25 µg/mL (≈ 0.47 µM)	2 µg/mL (≈ 3.76 µM)	0.5 µg/mL (≈ 0.941 µM)	2 µg/mL (≈ 3.76 µM)	2 µg/mL (≈ 3.76 µM)	8 µg/mL (≈ 15.1 µM)	0.25 µg/mL (≈ 0.47 µM)	4 µg/mL (≈ 7.53 µM)	0.12 µg/mL (≈ 0.226 µM)	2 µg/mL (≈ 3.76 µM)
CCCC(Cn1cncn1)c1ccc(Cl)cc1Cl (stereo unspecified) [PENCONAZOLE]	4 µg/mL (≈ 14.1 µM)	2 µg/mL (≈ 7.04 µM)	64 µg/mL (≈ 225 µM)	8 µg/mL (≈ 28.2 µM)	8 µg/mL (≈ 28.2 µM)	2 µg/mL (≈ 7.04 µM)	0.5 µg/mL (≈ 1.76 µM)	4 µg/mL (≈ 14.1 µM)	96 µg/mL (≈ 338 µM)	0.25 µg/mL (≈ 0.88 µM)	4 µg/mL (≈ 14.1 µM)	16 µg/mL (≈ 56.3 µM)	12 µg/mL (≈ 42.2 µM)	2 µg/mL (≈ 7.04 µM)	128 µg/mL (≈ 450 µM)	1 µg/mL (≈ 3.52 µM)	64 µg/mL (≈ 225 µM)	8 µg/mL (≈ 28.2 µM)	64 µg/mL (≈ 225 µM)
OC(Cn1cncn1)(Cn1cncn1)c1ccc(F)cc1F [FLUCONAZOLE]		0.25 µg/mL (≈ 0.816 µM)	128 µg/mL (≈ 418 µM)	2 µg/mL (≈ 6.53 µM)	1 µg/mL (≈ 3.27 µM)	0.12 µg/mL (≈ 0.392 µM)	0.5 µg/mL (≈ 1.63 µM)	32 µg/mL (≈ 104 µM)	64 µg/mL (≈ 209 µM)	2.25 µg/mL (≈ 7.35 µM)	8 µg/mL (≈ 26.1 µM)	16 µg/mL (≈ 52.2 µM)	128 µg/mL (≈ 418 µM)	8 µg/mL (≈ 26.1 µM)	64 µg/mL (≈ 209 µM)	1 µg/mL (≈ 3.27 µM)	128 µg/mL (≈ 418 µM)	2 µg/mL (≈ 6.53 µM)	64 µg/mL (≈ 209 µM)
CC(C)(C)C(O)(CCc1ccc(Cl)cc1)Cn1cncn1 (stereo unspecified) [TEBUCONAZOLE]	8 µg/mL (≈ 26 µM)	0.185 µg/mL (≈ 0.601 µM)	4 µg/mL (≈ 13 µM)	4 µg/mL (≈ 13 µM)	4 µg/mL (≈ 13 µM)	0.06 µg/mL (≈ 0.195 µM)	0.06 µg/mL (≈ 0.195 µM)	2 µg/mL (≈ 6.5 µM)	64 µg/mL (≈ 208 µM)	0.75 µg/mL (≈ 2.44 µM)	4 µg/mL (≈ 13 µM)	1 µg/mL (≈ 3.25 µM)	24 µg/mL (≈ 78 µM)	1 µg/mL (≈ 3.25 µM)	64 µg/mL (≈ 208 µM)	0.06 µg/mL (≈ 0.195 µM)	16 µg/mL (≈ 52 µM)	1 µg/mL (≈ 3.25 µM)	32 µg/mL (≈ 104 µM)
C[C@@H](c1ncncc1F)[C@](O)(Cn1cncn1)c1ccc(F)cc1F [VORICONAZOLE]	2 µg/mL (≈ 5.73 µM)	0.03 µg/mL (≈ 0.0859 µM)	2 µg/mL (≈ 5.73 µM)	0.25 µg/mL (≈ 0.716 µM)	0.12 µg/mL (≈ 0.344 µM)	0.03 µg/mL (≈ 0.0859 µM)	0.03 µg/mL (≈ 0.0859 µM)	0.25 µg/mL (≈ 0.716 µM)	1 µg/mL (≈ 2.86 µM)	0.03 µg/mL (≈ 0.0859 µM)	0.25 µg/mL (≈ 0.716 µM)	0.06 µg/mL (≈ 0.172 µM)	1.5 µg/mL (≈ 4.29 µM)	0.5 µg/mL (≈ 1.43 µM)	1 µg/mL (≈ 2.86 µM)	0.03 µg/mL (≈ 0.0859 µM)	2 µg/mL (≈ 5.73 µM)	0.06 µg/mL (≈ 0.172 µM)	1 µg/mL (≈ 2.86 µM)

— ChEMBL document CHEMBL1155174, “Cross-resistance to medical and agricultural azole drugs in yeasts from the oropharynx of human immunodeficiency virus patients and from environmental Bavarian vine grapes” (2007)
